ChEMBL document CHEMBL5303300, “EUbOPEN Chemogenomics Library - Multiplex” (2023)
Several values for one entry are separate records, joined by “and”; a condition that tells them apart may be missing. Identical values can stand only once.

System: Fibroblast
Assay: Multiplex assay against human fibroblast
Format: toxicity, cell-based
Details: number of replicates 2
Procedure, shortened: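 Live cells were stained at seeding with Hoechst33342, BioTracker Green Microtubule Cytoskeleton Dye, MitoTracker Red and Annexin V Alexa Fluor 680. Following compound addition, they were imaged on a CQ1 microscope at 37°C and 5% CO2 and gated by CellPathfinder machine learning into Hoechst high-intensity objects or normal cells, with normal cells split into healthy, pyknosed or fragmented nuclei and pyknosed cells into mitotic or apoptotic. Tubulin, mitochondrial-mass and membrane-permeability phenotypes are per cents of healthy-nucleus cells.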

[1] = 12 h, 1 µM, compound concentration 1 uM
[2] = 12 h, 10 µM, compound concentration 10 uM
[3] = 24 h, 1 µM, compound concentration 1 uM
[4] = 24 h, 10 µM, compound concentration 10 uM
[5] = 48 h, 1 µM, compound concentration 1 uM
[6] = 48 h, 10 µM, compound concentration 10 uM

In the case of `Cc1ccc(C(=O)Nc2cc(N3CCN(C)CC3)cc(C(F)(F)F)c2)cc1-n1cc(-c2cnn(C)c2C)nn1.Cl`, the “Population Apoptotic (%)” value [1] is reported as 40% and 42%, the “Population Fragmented Nuclei (%)” value [1] is reported as 6% and 16% and the “Population Healthy Nuclei (%)” value [1] is reported as 48% and 59%. For the same compound, the “Population Hoechst High Intensity Objects (%)” value [1] was 0%, the “Population Membrane Permeable-Phenotype (%)” value [1] was 20% and 12% and the “Population Mitochondria Different-Phenotype (%)” value [1] was 2%. The “Population Mitotic Cells (%)” value [1] was 59% and 57%, the “Population Normal (%)” value [1] was 100% and the “Population Pyknosed Nuclei (%)” value [1] was 44% and 24%. The “Population Tubulin-Different-Phenotype (%)” value [1] was 35% and 32%, the “Total Cell Count” value [1] was 165 and 172 and the “Population Apoptotic (%)” value [2] was 61% and 35%. The “Population Fragmented Nuclei (%)” value [2] was 17% and 18%, the “Population Healthy Nuclei (%)” value [2] was 51% and 62% and the “Population Hoechst High Intensity Objects (%)” value [2] was 0% and 1%. For the same compound, the “Population Membrane Permeable-Phenotype (%)” value [2] was 12% and 11%, the “Population Mitochondria Different-Phenotype (%)” value [2] was 4% and 7% and the “Population Mitotic Cells (%)” value [2] was 38% and 64%. The “Population Normal (%)” value [2] was 99% and 98%, the “Population Pyknosed Nuclei (%)” value [2] was 30% and 19% and the “Population Tubulin-Different-Phenotype (%)” value [2] was 85% and 70%. The “Total Cell Count” value [2] was 198 and 294, the “Population Apoptotic (%)” value [3] was 65% and 41% and the “Population Fragmented Nuclei (%)” value [3] was 10% and 17%. The “Population Healthy Nuclei (%)” value [3] was 46% and 59%, the “Population Hoechst High Intensity Objects (%)” value [3] was 0% and the “Population Membrane Permeable-Phenotype (%)” value [3] was 7% and 4%. For the same compound, the “Population Mitochondria Different-Phenotype (%)” value [3] was 7%, the “Population Mitotic Cells (%)” value [3] was 34% and 58% and the “Population Normal (%)” value [3] was 99% and 100%. The “Population Pyknosed Nuclei (%)” value [3] was 42% and 23%, the “Population Tubulin-Different-Phenotype (%)” value [3] was 36% and 35% and the “Total Cell Count” value [3] was 150 and 176. For the same compound, the “Population Apoptotic (%)” value [4] was 68% and 63%, the “Population Fragmented Nuclei (%)” value [4] was 16% and 17% and the “Population Healthy Nuclei (%)” value [4] was 57% and 59%. The “Population Hoechst High Intensity Objects (%)” value [4] was 0% and 1%, the “Population Membrane Permeable-Phenotype (%)” value [4] was 7% and 5% and the “Population Mitochondria Different-Phenotype (%)” value [4] was 12% and 15%. For the same compound, the “Population Mitotic Cells (%)” value [4] was 31% and 36%, the “Population Normal (%)” value [4] was 99% and 98% and the “Population Pyknosed Nuclei (%)” value [4] was 25% and 23%. For the same compound, the “Population Tubulin-Different-Phenotype (%)” value [4] was 76% and 58%, the “Total Cell Count” value [4] was 261 and 279 and the “Population Apoptotic (%)” value [5] was 76% and 68%. The “Population Fragmented Nuclei (%)” value [5] was 15% and 18%, the “Population Healthy Nuclei (%)” value [5] was 49% and 66% and the “Population Hoechst High Intensity Objects (%)” value [5] was 0% and 1%. For the same compound, the “Population Membrane Permeable-Phenotype (%)” value [5] was 2%, the “Population Mitochondria Different-Phenotype (%)” value [5] was 5% and the “Population Mitotic Cells (%)” value [5] was 23% and 32%. The “Population Normal (%)” value [5] was 100% and 98%, the “Population Pyknosed Nuclei (%)” value [5] was 34% and 15% and the “Population Tubulin-Different-Phenotype (%)” value [5] was 32% and 19%. For the same compound, the “Total Cell Count” value [5] was 161 and 167, the “Population Apoptotic (%)” value [6] was 84% and 82% and the “Population Fragmented Nuclei (%)” value [6] was 19%. The “Population Healthy Nuclei (%)” value [6] was 59% and 63%, the “Population Hoechst High Intensity Objects (%)” value [6] was 3% and 4% and the “Population Membrane Permeable-Phenotype (%)” value [6] was 5% and 6%. For the same compound, the “Population Mitochondria Different-Phenotype (%)” value [6] was 10%, the “Population Mitotic Cells (%)” value [6] was 15% and 17% and the “Population Normal (%)” value [6] was 96% and 95%. For the same compound, the “Population Pyknosed Nuclei (%)” value [6] was 21% and 17%, the “Population Tubulin-Different-Phenotype (%)” value [6] was 68% and 54% and the “Total Cell Count” value [6] was 226 and 303.
With `Cc1c(C(=O)Nc2ccc(N3C[C@@H](C)O[C@@H](C)C3)nc2)cccc1-c1ccc(OC(F)(F)F)cc1` [SONIDEGIB] the “Population Apoptotic (%)” value [1] was 46% and 32%, the “Population Fragmented Nuclei (%)” value [1] was 13% and 9% and the “Population Healthy Nuclei (%)” value [1] was 64% and 70%. The “Population Hoechst High Intensity Objects (%)” value [1] was 0%, the “Population Membrane Permeable-Phenotype (%)” value [1] was 5% and the “Population Mitochondria Different-Phenotype (%)” value [1] was 0% and 1%. The “Population Mitotic Cells (%)” value [1] was 53% and 67%, the “Population Normal (%)” value [1] was 100% and the “Population Pyknosed Nuclei (%)” value [1] was 22% and 20%. The “Population Tubulin-Different-Phenotype (%)” value [1] was 16% and 10%, the “Total Cell Count” value [1] was 193 and 230 and the “Population Apoptotic (%)” value [2] was 55% and 38%. The “Population Fragmented Nuclei (%)” value [2] was 8% and 9%, the “Population Healthy Nuclei (%)” value [2] was 83% and 80% and the “Population Hoechst High Intensity Objects (%)” value [2] was 0%. The “Population Membrane Permeable-Phenotype (%)” value [2] was 1% and 0%, the “Population Mitochondria Different-Phenotype (%)” value [2] was 1% and 0% and the “Population Mitotic Cells (%)” value [2] was 44% and 61%. The “Population Normal (%)” value [2] was 100%, the “Population Pyknosed Nuclei (%)” value [2] was 7% and 10% and the “Population Tubulin-Different-Phenotype (%)” value [2] was 1% and 7%. For the same compound, the “Total Cell Count” value [2] was 117 and 128, the “Population Apoptotic (%)” value [3] was 53% and 52% and the “Population Fragmented Nuclei (%)” value [3] was 15% and 12%. The “Population Healthy Nuclei (%)” value [3] was 60% and 69%, the “Population Hoechst High Intensity Objects (%)” value [3] was 0% and the “Population Membrane Permeable-Phenotype (%)” value [3] was 3%. The “Population Mitochondria Different-Phenotype (%)” value [3] was 1% and 0%, the “Population Mitotic Cells (%)” value [3] was 46% and 47% and the “Population Normal (%)” value [3] was 100%. The “Population Pyknosed Nuclei (%)” value [3] was 24% and 17%, the “Population Tubulin-Different-Phenotype (%)” value [3] was 10% and 7% and the “Total Cell Count” value [3] was 179 and 224. For the same compound, the “Population Apoptotic (%)” value [4] was 53% and 57%, the “Population Fragmented Nuclei (%)” value [4] was 15% and 16% and the “Population Healthy Nuclei (%)” value [4] was 73% and 70%. The “Population Hoechst High Intensity Objects (%)” value [4] was 0%, the “Population Membrane Permeable-Phenotype (%)” value [4] was 4% and 5% and the “Population Mitochondria Different-Phenotype (%)” value [4] was 0% and 2%. The “Population Mitotic Cells (%)” value [4] was 46% and 42%, the “Population Normal (%)” value [4] was 100% and the “Population Pyknosed Nuclei (%)” value [4] was 10% and 13%. The “Population Tubulin-Different-Phenotype (%)” value [4] was 4% and 8%, the “Total Cell Count” value [4] was 123 and 141 and the “Population Apoptotic (%)” value [5] was 63% and 45%. The “Population Fragmented Nuclei (%)” value [5] was 16% and 12%, the “Population Healthy Nuclei (%)” value [5] was 65% and 72% and the “Population Hoechst High Intensity Objects (%)” value [5] was 0%. For the same compound, the “Population Membrane Permeable-Phenotype (%)” value [5] was 1% and 5%, the “Population Mitochondria Different-Phenotype (%)” value [5] was 0% and the “Population Mitotic Cells (%)” value [5] was 36% and 54%. For the same compound, the “Population Normal (%)” value [5] was 100%, the “Population Pyknosed Nuclei (%)” value [5] was 18% and 15% and the “Population Tubulin-Different-Phenotype (%)” value [5] was 9% and 3%. For the same compound, the “Total Cell Count” value [5] was 162 and 218, the “Population Apoptotic (%)” value [6] was 57% and 66% and the “Population Fragmented Nuclei (%)” value [6] was 13% and 18%. For the same compound, the “Population Healthy Nuclei (%)” value [6] was 75% and 59%, the “Population Hoechst High Intensity Objects (%)” value [6] was 0% and the “Population Membrane Permeable-Phenotype (%)” value [6] was 4% and 6%. For the same compound, the “Population Mitochondria Different-Phenotype (%)” value [6] was 0% and 1%, the “Population Mitotic Cells (%)” value [6] was 42% and 33% and the “Population Normal (%)” value [6] was 100%. The “Population Pyknosed Nuclei (%)” value [6] was 10% and 21%, the “Population Tubulin-Different-Phenotype (%)” value [6] was 3% and 6% and the “Total Cell Count” value [6] was 128 and 138.
